Reference: ChEMBL document CHEMBL1141663, “Synthesis and antibacterial activity of bis-[2-hydroxy-3-(1,7,8,9,10-pentamethyl-3,5-dioxo-4-aza-tricyclo[5.2.1.0(2,6)]dec-8-en-4-yloxy)-propyl]-dimethyl-ammonium chloride” (2008)
Values after ≈ are worked out from the molar mass of the structure shown. Active and inactive are the calls of the source. The calls are words filed in the database; no cut-off is given here.

How the values were obtained:
Pseudomonas aeruginosa [1] = assay: Antibacterial activity against Pseudomonas aeruginosa NCTC 6749 at 10 ug/disk after 24 to 48 hrs by disc-diffusion method; type: functional, organism-based
Pseudomonas aeruginosa [2] = assay: Antibacterial activity against Pseudomonas aeruginosa ATCC […] at 10 ug/disk after 24 to 48 hrs by disc-diffusion method; type: functional, organism-based
[3] = system: Bordetella bronchiseptica; assay: Antibacterial activity against Bordetella bronchiseptica ATCC 4617 at 10 ug/disk after 24 to 48 hrs by disc-diffusion method; type: functional, organism-based
Bacillus subtilis [4] = assay: Antibacterial activity against Bacillus subtilis ATCC 6633 at 10 ug/disk after 24 to 48 hrs by disc-diffusion method; type: functional, organism-based
Staphylococcus aureus [5] = assay: Antibacterial activity against Staphylococcus aureus ATCC 6538P at 10 ug/disk after 24 to 48 hrs by disc-diffusion method
Staphylococcus aureus [6] = assay: Antibacterial activity against Staphylococcus aureus ATCC 25923 at 10 ug/disk after 24 to 48 hrs by disc-diffusion method
Candida albicans [7] = assay: microbe, parasite or virus in culture; details: ATCC 10231, read-out: IZ
Escherichia coli [8] = assay: Antibacterial activity against Escherichia coli ATCC […] at 10 ug/disk after 24 to 48 hrs by disc-diffusion method; type: functional, organism-based
Staphylococcus aureus [9] = assay: Antibacterial activity against Staphylococcus aureus ATCC 29213 at 10 ug/disk after 24 to 48 hrs by disc-diffusion method; type: functional, organism-based
Escherichia coli [10] = assay: Antibacterial activity against Escherichia coli ATCC […] at 10 ug/disk after 24 to 48 hrs by disc-diffusion method; type: functional, organism-based
Enterococcus hirae [11] = assay: Antibacterial activity against Enterococcus hirae ATCC 10541 at 10 ug/disk after 24 to 48 hrs by disc-diffusion method
Staphylococcus aureus [12] = assay: Antibacterial activity against Staphylococcus aureus NCTC 4163 at 10 ug/disk after 24 to 48 hrs by disc-diffusion method; type: functional, organism-based
Staphylococcus aureus [13] = assay: Antibacterial activity against methicillin-susceptible Staphylococcus aureus 60/05 isolates after 18 hrs; type: functional
Summary of the method: (§1)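 Agar-dilution MIC on Mueller–Hinton II agar per CLSI guidelines. Aqueous test solutions were added to liquid agar to give two dilution series across 6.25–400 µg/mL. Solidified plates were spot-inoculated with 2 µL aliquots to a final inoculum of 10^4 […]. […] Strains were standard S. aureus strains or hospital patient isolates typed MSSA/MRSA.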

Pseudomonas aeruginosa [14] = assay: microbe, parasite or virus in culture; details: NCTC 6749, read-out: IZ
Staphylococcus aureus [15] = assay: Antibacterial activity against methicillin-susceptible Staphylococcus aureus 98/06 isolates after 18 hrs; type: functional; summary of the method: as §1
Staphylococcus aureus [16] = assay: Antibacterial activity against methicillin-susceptible Staphylococcus aureus 2/04 isolates after 18 hrs; type: functional; summary of the method: as §1
Staphylococcus aureus [17] = assay: microbe, parasite or virus in culture; details: ATCC 25923, read-out: IZ
Escherichia coli [18] = assay: microbe, parasite or virus in culture; details: ATCC 25922, read-out: IZ
Staphylococcus aureus [19] = assay: Antibacterial activity against methicillin-susceptible Staphylococcus aureus 7/04 isolates after 18 hrs; type: functional; summary of the method: as §1
Staphylococcus aureus [20] = assay: Antibacterial activity against methicillin-resistant Staphylococcus aureus 54/05 isolates after 18 hrs; type: functional; summary of the method: as §1
Staphylococcus aureus [21] = assay: Antibacterial activity against methicillin-susceptible Staphylococcus aureus 49/05 isolates after 18 hrs; type: functional; summary of the method: as §1
Staphylococcus aureus [22] = assay: Antibacterial activity against Staphylococcus aureus NCTC 4163 after 18 hrs; type: functional; details: NCTC 4163, 18 h; summary of the method: as §1
Staphylococcus aureus [23] = assay: microbe, parasite or virus in culture; details: ATCC 29213, read-out: IZ
Staphylococcus aureus [24] = assay: Antibacterial activity against methicillin-resistant Staphylococcus aureus 47/05 isolates after 18 hrs; type: functional; summary of the method: as §1
Staphylococcus aureus [25] = assay: Antibacterial activity against methicillin-susceptible Staphylococcus aureus 14/04 isolates after 18 hrs; type: functional; summary of the method: as §1
Staphylococcus aureus [26] = assay: Antibacterial activity against methicillin-resistant Staphylococcus aureus 46/05 isolates after 18 hrs; type: functional; summary of the method: as §1
Staphylococcus aureus [27] = assay: Antibacterial activity against methicillin-susceptible Staphylococcus aureus 42/05 isolates after 18 hrs; type: functional; summary of the method: as §1
Staphylococcus aureus [28] = assay: Antibacterial activity against methicillin-susceptible Staphylococcus aureus 28/04 isolates after 18 hrs; type: functional; summary of the method: as §1
Staphylococcus aureus [29] = assay: Antibacterial activity against methicillin-susceptible Staphylococcus aureus 72/05 isolates after 18 hrs; type: functional; summary of the method: as §1
Staphylococcus aureus [30] = assay: Antibacterial activity against methicillin-resistant Staphylococcus aureus 19/04 isolates after 18 hrs; type: functional; summary of the method: as §1
Staphylococcus aureus [31] = assay: microbe, parasite or virus in culture; details: NCTC 4163, read-out: IZ
Staphylococcus aureus [32] = assay: Antibacterial activity against methicillin-resistant Staphylococcus aureus 83/05 isolates after 18 hrs; type: functional; summary of the method: as §1
Staphylococcus aureus [33] = assay: Antibacterial activity against methicillin-resistant Staphylococcus aureus 93/06 isolates after 18 hrs; type: functional; summary of the method: as §1
Pseudomonas aeruginosa [34] = assay: microbe, parasite or virus in culture; details: ATCC 15442, read-out: IZ
Staphylococcus aureus [35] = assay: Antibacterial activity against methicillin-susceptible Staphylococcus aureus 4/04 isolates after 18 hrs; type: functional; summary of the method: as §1
Staphylococcus aureus [36] = assay: Antibacterial activity against methicillin-susceptible Staphylococcus aureus 40/05 isolates after 18 hrs; type: functional; summary of the method: as §1
Staphylococcus aureus [37] = assay: Antibacterial activity against methicillin-resistant Staphylococcus aureus 55/05 isolates after 18 hrs; type: functional; summary of the method: as §1
Candida albicans [38] = assay: Antimicrobial activity against Candida albicans ATCC 10231 at 5 ug/disk after 24 to 48 hrs by disc-diffusion method; type: functional, organism-based
Staphylococcus aureus [39] = assay: Antibacterial activity against methicillin-resistant Staphylococcus aureus 1/04 isolates after 18 hrs; type: functional; summary of the method: as §1
Staphylococcus aureus [40] = assay: Antibacterial activity against methicillin-resistant Staphylococcus aureus 56/05 isolates after 18 hrs; type: functional; summary of the method: as §1
[41] = system: Bordetella bronchiseptica; assay: microbe, parasite or virus in culture; details: ATCC 4617, read-out: IZ
Bacillus subtilis [42] = assay: microbe, parasite or virus in culture; details: ATCC 6633, read-out: IZ
Staphylococcus aureus [43] = assay: Antibacterial activity against methicillin-resistant Staphylococcus aureus 79/05 isolates after 18 hrs; type: functional; summary of the method: as §1
Staphylococcus aureus [44] = assay: Antibacterial activity against methicillin-resistant Staphylococcus aureus 53/05 isolates after 18 hrs; type: functional; summary of the method: as §1
Staphylococcus aureus [45] = assay: Antibacterial activity against methicillin-susceptible Staphylococcus aureus 101/06 isolates after 18 hrs; type: functional; summary of the method: as §1
Staphylococcus aureus [46] = assay: Antibacterial activity against methicillin-susceptible Staphylococcus aureus 38/05 isolates after 18 hrs; type: functional; summary of the method: as §1
Staphylococcus aureus [47] = assay: Antibacterial activity against methicillin-resistant Staphylococcus aureus 92/06 isolates after 18 hrs; type: functional; summary of the method: as §1
Staphylococcus aureus [48] = assay: Antibacterial activity against Staphylococcus aureus ATCC 29213 after 18 hrs; type: functional; details: ATCC 29213, 18 h; summary of the method: as §1
Staphylococcus aureus [49] = assay: Antibacterial activity against methicillin-susceptible Staphylococcus aureus 3/04 isolates after 18 hrs; type: functional; summary of the method: as §1
Staphylococcus aureus [50] = assay: Antibacterial activity against methicillin-resistant Staphylococcus aureus 48/05 isolates after 18 hrs; type: functional; summary of the method: as §1
Staphylococcus aureus [51] = assay: microbe, parasite or virus in culture; details: ATCC 6538P, read-out: IZ
Staphylococcus aureus [52] = assay: Antibacterial activity against methicillin-resistant Staphylococcus aureus 91/06 isolates after 18 hrs; type: functional; summary of the method: as §1
Staphylococcus aureus [53] = assay: Antibacterial activity against methicillin-susceptible Staphylococcus aureus 6/04 isolates after 18 hrs; type: functional; summary of the method: as §1
Staphylococcus aureus [54] = assay: Antibacterial activity against Staphylococcus aureus ATCC 6538P after 18 hrs; type: functional; summary of the method: as §1
Staphylococcus aureus [55] = assay: Antibacterial activity against Staphylococcus aureus ATCC 25923 after 18 hrs; type: functional; details: ATCC 25923, 18 h; summary of the method: as §1
Staphylococcus aureus [56] = assay: Antibacterial activity against methicillin-resistant Staphylococcus aureus 29/04 isolates after 18 hrs; type: functional; summary of the method: as §1
Enterococcus hirae [57] = assay: Antibacterial activity against Enterococcus hirae ATCC 10541 at 5 ug/disk after 24 to 48 hrs by disc-diffusion method; type: functional, organism-based
Staphylococcus aureus [58] = assay: Antibacterial activity against methicillin-susceptible Staphylococcus aureus 65/05 isolates after 18 hrs; type: functional; summary of the method: as §1
Staphylococcus aureus [59] = assay: Antibacterial activity against methicillin-susceptible Staphylococcus aureus 102/06 isolates after 18 hrs; type: functional; summary of the method: as §1
Staphylococcus aureus [60] = assay: Antibacterial activity against methicillin-susceptible Staphylococcus aureus 69/05 isolates after 18 hrs; type: functional; summary of the method: as §1
Escherichia coli [61] = assay: microbe, parasite or virus in culture; details: ATCC 10538, read-out: IZ

For `Clc1ccc(COC(Cn2ccnc2)c2ccc(Cl)cc2Cl)c(Cl)c1` (stereo unspecified) [MICONAZOLE], the Activity (Pseudomonas aeruginosa [1]) was “inactive”, the Activity (Pseudomonas aeruginosa [2]) was “inactive” and the Activity [3] was “inactive”. The Activity (Bacillus subtilis [4]) was “inactive”, the Activity (Staphylococcus aureus [5]) was “inactive” and the Activity (Staphylococcus aureus [6]) was “inactive”. For the same molecule, the zone of inhibition at 10 µg/disc (Candida albicans [7]) was 20 mm, the Activity (Escherichia coli [8]) was “inactive” and the Activity (Staphylococcus aureus [9]) was “inactive”. The Activity (Escherichia coli [10]) was “inactive”, the Activity (Enterococcus hirae [11]) was “inactive” and the Activity (Staphylococcus aureus [12]) was “inactive”.
Work on `O=C(O)c1cn(C2CC2)c2cc(N3CCNCC3)c(F)cc2c1=O` [CIPROFLOXACIN] yielded an MIC (Staphylococcus aureus [13]) of 0.5 µg/mL (≈ 1.51 µM), a zone of inhibition at 5 µg/disc (Pseudomonas aeruginosa [14]) of 26 mm and an MIC (Staphylococcus aureus [15]) of 0.25 µg/mL (≈ 0.754 µM). It also gave an MIC (Staphylococcus aureus [16]) greater than 4 µg/mL, a zone of inhibition at 5 µg/disc (Staphylococcus aureus [17]) of 26 mm and a zone of inhibition at 5 µg/disc (Escherichia coli [18]) of 35 mm. It also gave an MIC (Staphylococcus aureus [19]) of 2 µg/mL (≈ 6.04 µM), an MIC (Staphylococcus aureus [20]) of 128 µg/mL (≈ 386 µM) and an MIC (Staphylococcus aureus [21]) of 0.25 µg/mL (≈ 0.754 µM). The MIC (Staphylococcus aureus [22]) was 0.5 µg/mL (≈ 1.51 µM), the zone of inhibition at 5 µg/disc (Staphylococcus aureus [23]) was 22 mm and the MIC (Staphylococcus aureus [24]) was 128 µg/mL (≈ 386 µM). It also gave an MIC (Staphylococcus aureus [25]) of 1 µg/mL (≈ 3.02 µM), an MIC (Staphylococcus aureus [26]) of 64 µg/mL (≈ 193 µM) and an MIC (Staphylococcus aureus [27]) of 2 µg/mL (≈ 6.04 µM). For the same molecule, the MIC (Staphylococcus aureus [28]) was 1 µg/mL (≈ 3.02 µM), the MIC (Staphylococcus aureus [29]) was 0.25 µg/mL (≈ 0.754 µM) and the MIC (Staphylococcus aureus [30]) was 64 µg/mL (≈ 193 µM). For the same molecule, the zone of inhibition at 5 µg/disc (Staphylococcus aureus [31]) was 26 mm, the MIC (Staphylococcus aureus [32]) was 32 µg/mL (≈ 96.6 µM) and the MIC (Staphylococcus aureus [33]) was 128 µg/mL (≈ 386 µM). It also gave a zone of inhibition at 5 µg/disc (Pseudomonas aeruginosa [34]) of 26 mm, an MIC (Staphylococcus aureus [35]) of 0.25 µg/mL (≈ 0.754 µM) and an MIC (Staphylococcus aureus [36]) of 0.5 µg/mL (≈ 1.51 µM). The MIC (Staphylococcus aureus [37]) was 128 µg/mL (≈ 386 µM), the Activity (Candida albicans [38]) was “inactive” and the MIC (Staphylococcus aureus [39]) was 64 µg/mL (≈ 193 µM). For the same molecule, the MIC (Staphylococcus aureus [40]) was 32 µg/mL (≈ 96.6 µM), the zone of inhibition at 5 µg/disc [41] was 31 mm and the zone of inhibition at 5 µg/disc (Bacillus subtilis [42]) was 40 mm. The MIC (Staphylococcus aureus [43]) was 128 µg/mL (≈ 386 µM), the MIC (Staphylococcus aureus [44]) was 128 µg/mL (≈ 386 µM) and the MIC (Staphylococcus aureus [45]) was 0.25 µg/mL (≈ 0.754 µM). For the same molecule, the MIC (Staphylococcus aureus [46]) was 0.25 µg/mL (≈ 0.754 µM), the MIC (Staphylococcus aureus [47]) was 8 µg/mL (≈ 24.1 µM) and the MIC (Staphylococcus aureus [48]) was 0.5 µg/mL (≈ 1.51 µM). It also gave an MIC (Staphylococcus aureus [49]) of 0.25 µg/mL (≈ 0.754 µM), an MIC (Staphylococcus aureus [50]) of 128 µg/mL (≈ 386 µM) and a zone of inhibition at 5 µg/disc (Staphylococcus aureus [51]) of 28 mm. The MIC (Staphylococcus aureus [52]) was greater than 128 µg/mL, the MIC (Staphylococcus aureus [53]) was 0.25 µg/mL (≈ 0.754 µM) and the MIC (Staphylococcus aureus [54]) was 0.5 µg/mL (≈ 1.51 µM). The MIC (Staphylococcus aureus [55]) was 0.5 µg/mL (≈ 1.51 µM), the MIC (Staphylococcus aureus [56]) was 64 µg/mL (≈ 193 µM) and the Activity (Enterococcus hirae [57]) was “inactive”. It also gave an MIC (Staphylococcus aureus [58]) of 0.5 µg/mL (≈ 1.51 µM), an MIC (Staphylococcus aureus [59]) of 0.5 µg/mL (≈ 1.51 µM) and an MIC (Staphylococcus aureus [60]) of 2 µg/mL (≈ 6.04 µM). It also gave a zone of inhibition at 5 µg/disc (Escherichia coli [61]) of 34 mm.
